# This is a sample that favours compounds with a hit; in the whole collection about 2% have one here.
# ABCB6 inh 2: inhibitors of human ABC transporter ABCB6; K562-ABCB6 porphyrin accumulation, flow cytometry, 1 h; stronger effect = lower value; fluorescence ratio to DMSO, % at 10 µM; Q9NP58; 360,000 compounds, 0.19% hits;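 active means fluorescence ratio to DMSO below 75%, the collection mean minus 3 SD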;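 further: signal is porphyrin accumulated inside mitochondria; lower ratio means ABCB6 inhibition with less porphyrin fluorescence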
# Target sequence (Q9NP58 whole entry, looked up): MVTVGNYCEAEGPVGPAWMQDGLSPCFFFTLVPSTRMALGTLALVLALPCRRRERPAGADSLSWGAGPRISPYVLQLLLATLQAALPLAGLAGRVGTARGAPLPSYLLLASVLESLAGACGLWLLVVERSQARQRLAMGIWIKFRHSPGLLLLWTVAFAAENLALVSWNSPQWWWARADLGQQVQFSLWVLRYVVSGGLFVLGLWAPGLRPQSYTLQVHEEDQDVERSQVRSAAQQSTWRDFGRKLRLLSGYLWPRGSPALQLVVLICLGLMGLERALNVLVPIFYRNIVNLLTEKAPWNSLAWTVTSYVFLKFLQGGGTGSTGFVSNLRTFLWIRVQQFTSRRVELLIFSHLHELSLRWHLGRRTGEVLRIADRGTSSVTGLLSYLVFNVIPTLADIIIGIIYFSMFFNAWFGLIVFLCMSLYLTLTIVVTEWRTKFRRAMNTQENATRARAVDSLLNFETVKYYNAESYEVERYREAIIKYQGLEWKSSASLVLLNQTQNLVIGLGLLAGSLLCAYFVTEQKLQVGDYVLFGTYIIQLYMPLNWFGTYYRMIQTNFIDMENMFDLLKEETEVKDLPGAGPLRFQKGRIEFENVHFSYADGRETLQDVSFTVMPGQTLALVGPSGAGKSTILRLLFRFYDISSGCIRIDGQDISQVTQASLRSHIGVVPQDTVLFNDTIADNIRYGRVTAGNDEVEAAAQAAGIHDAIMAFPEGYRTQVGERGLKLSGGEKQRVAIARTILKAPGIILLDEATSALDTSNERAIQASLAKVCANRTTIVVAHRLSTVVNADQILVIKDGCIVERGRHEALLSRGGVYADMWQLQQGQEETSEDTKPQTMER
# Exocytosis inh: blocks lytic granule exocytosis; TALL-104 LAMP-1 surface exposure, flow cytometry; cells stimulated with thapsigargin and PMA; inhibition, % at 10 µM; 360,000 compounds, 0.66% hits;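 active means inhibition above about 55%, limit read from the data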
# FGF22 binding-1: shifts melting point of recombinant human FGF22; AID 651658; Q9HCT0; activity (Tm shift, normalised), % at 9.99 µM; recombinant FGF22 thermal shift, SYPRO orange fluorescence; percent of sucrose octasulfate shift, DMSO zero; 340,000 compounds, 1.5% hits;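 active means mean Tm shift, scaled 0 neutral to 100 positive control, at about 1.3% or above, every replicate too, limit read from the data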
# DAGLB inhibitor: diacylglycerol lipase beta (human) inhibition | Q8NCG7 | inhibition, % at 5.17 µM | 340,000 compounds, 0.059% hits | HEK293T DAGLB membrane lysate, EnzChek fluorogenic substrate; in the data active means inhibition above about 34%
# MT1-MMP act inh: MT1-MMP (human) activation inhibition; P50281; HT1080 RFP-PRO-GFP cells, GFP/RFP ratio fluorescence, overnight; percent of plate control window, DMSO zero; GFP/RFP ratio change, % at 20 µM; 360,000 compounds, 0.061% hits; AID 651647;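 active means GFP/RFP ratio change of at least 30% with cell ATP level not reduced by more than half and red fluorescence within 50% of control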
#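 Assay system: HT1080 RFP-PRO-GFP cells. Benchmarks: DMSO vehicle wells and RFP-L50D-GFP reporter cell wells. Times: overnight cell settling, then overnight compound exposure, 37 °C, 5% CO2. Compound: 20 µM single dose, 1% DMSO. Read-out basis: GFP/RFP fluorescence ratio.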
# VLA-4 inh: inhibition in a human VLA-4 binding assay; VLA-4 expressing cells, ligand binding flow cytometry; inhibition, % (about 7 µM as worked out from the volumes in the protocol); 330,000 compounds, 0.2% hits; AID 2557; in the data active means inhibition above about 50%
# FGF22 binding-2: FGF22 (human) binding in thermal shift | shares compounds with FGF22 binding-1 | recombinant FGF22 thermal shift, SYPRO orange fluorescence | thermal shift activity, °C (ΔTm) at 38 µM | 1,000 compounds, 2% hits;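 active means fitted rise in melting shift crosses a set limit at or below the top valid dose tested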
# FGF22 TSA: binders of human FGF22 by thermal shift; 50 tested, under 10 active; shares compounds with FGF22 binding-1; Tm shift (activity), % at 38 µM; Thermal shift assay, SYPRO orange, melting temperature shift;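 active means compounds whose fitted dose curve of melting temperature shift rises past a set threshold within the tested doses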
# TSA no protein: counter-screen for FGF22 binders: compound-only thermal shift, no protein; shares compounds with FGF22 binding-1; compound-only SYPRO orange thermal shift counter-screen; AC50, µM (titrated, usually from 38 µM); 1,000 compounds, 2% hits; AID 743019;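 active means rising signal whose fitted curve reaches the 0.54 level within the top valid dose, showing a melting point, actives reach about 13 µM in these data; inactive means the rest, including activity in the opposite direction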; further: value is where the raw curve crosses a fixed level and not half-maximal
# Hits are given with their value; n = inactive; x = no result shown.
SMILES,ABCB6 inh 2,Exocytosis inh,FGF22 binding-1,DAGLB inhibitor,MT1-MMP act inh,VLA-4 inh,FGF22 binding-2,TSA no protein,others
COc1ccc(NC(=O)N(C)C[C@H]2Oc3ccc(N(C)C)cc3CC(=O)N([C@H](C)CO)C[C@@H]2C)cc1,x,x,n,x,x,x,x,x,
CN1C(=O)c2cc(NC(=O)c3ccccc3)ccc2OC[C@@H]2O[C@H](CC(=O)O)CC[C@@H]21,x,x,n,x,x,x,x,x,
C[C@@H]1CN([C@@H](C)CO)C(=O)c2cccc(NC(=O)C3CC3)c2O[C@H]1CN(C)Cc1ccncc1,x,x,1.2,x,x,x,n,n,
C[C@@H]1CN([C@@H](C)CO)S(=O)(=O)c2ccc(C3=CCCC3)cc2O[C@@H]1CN(C)Cc1cccnc1,x,x,n,x,x,x,x,x,
COc1ccccc1-c1cn(CC[C@@H]2CC[C@@H](NC(=O)C3CCC3)[C@H](CO)O2)nn1,x,x,n,x,x,x,x,x,
CC(C)CC(=O)n1sc(NC(=O)c2ccccc2)nc1=O,n,n,2.5,n,n,n,n,n,
C[C@@H]1CN([C@@H](C)CO)C(=O)c2cccc(NS(=O)(=O)c3cn(C)cn3)c2O[C@@H]1CN(C)S(=O)(=O)c1ccc(Cl)cc1,x,x,1.5,x,x,x,n,n,
O=C(N/N=C/c1c[nH]c2ccccc12)c1ccc(O)c(O)c1,n,n,2.4,n,n,n,n,n,FGF22 TSA=n
CCCN(C)C[C@@H]1OCCCC[C@@H](C)Oc2ccc(NC(=O)NC(C)C)cc2C(=O)N([C@@H](C)CO)C[C@@H]1C,x,x,1.4,x,x,x,n,n,
O=c1[nH][nH]c2cc(=O)n(-c3cccc(C(F)(F)F)c3)nc12,n,n,n,n,n,n,x,x,
C=C(C)COc1ccc(-c2[nH]ncc2-c2ccc(OC)cc2)c(O)c1,n,n,n,n,n,n,x,x,
COc1ccc(S(=O)(=O)N2CCOC2CNC(=O)C(=O)NCc2ccco2)cc1C (stereo not given),n,n,n,n,n,n,x,x,
CC(=O)Nc1ccc2nc(NC(=O)COc3ccc(C)cc3)sc2c1,n,n,1.5,n,n,n,n,12µM,
COc1ccc(N(CC(=O)N/N=C/c2ccc(OC)c(OC)c2)S(=O)(=O)c2ccccc2)cc1,n,n,1.5,n,n,n,n,n,
CC(=O)Nc1ccc2nc(NC(=O)COc3ccccc3)sc2c1,n,n,n,n,n,n,x,x,
Cc1ccc2c(c1)C1CN(C)CCC1N2S(=O)(=O)c1ccc(C(C)C)cc1 (stereo not given),n,n,14.3,n,n,n,n,n,
CC1CCC(N2CCN(c3ccc([N+](=O)[O-])cc3)CC2)CC1 (stereo not given),n,n,n,n,n,n,x,x,
CC(C)(C)NC(=O)CN(C(=O)CNS(=O)(=O)c1ccc(Cl)cc1)c1ccc2c(c1)OCCO2,n,n,40,n,n,n,n,n,
COc1ccc2nc(N3CCCC(C(=O)NCCc4ccc(OC)c(OC)c4)C3)sc2c1 (stereo not given),n,n,n,n,n,n,x,x,
COCC(=O)N1CC2(C1)[C@@H](c1ccccc1)[C@@H](CO)N2C(=O)NC1CCCC1,x,x,1.4,x,x,x,n,n,
CN(C)c1ccc2c(c1)[C@H]1C[C@H](CC(=O)NC3CCCC3)O[C@H](CO)[C@H]1O2,x,x,n,x,x,x,x,x,
COc1ccccc1-c1ccc([C@@H]2[C@H](CO)N(C(=O)C3CC3)C23CN(C(C)=O)C3)cc1,x,x,n,x,x,x,x,x,
CO[C@H]1CN(C)C(=O)c2cc(NS(=O)(=O)c3cccc(F)c3)ccc2OC[C@H](C)NC[C@@H]1C,x,x,n,x,x,x,x,x,
O=C(O)C1CCN(S(=O)(=O)Cc2ccccc2)CC1,n,n,11.7,n,n,n,n,n,
CCN(CC)c1ccc2cc(S(=O)(=O)c3ccc(Cl)cc3)c(=O)oc2c1,n,n,24.1,n,n,n,n,n,
SMILES,ABCB6 inh 2,Exocytosis inh,FGF22 binding-1,DAGLB inhibitor,MT1-MMP act inh,VLA-4 inh,FGF22 binding-2,TSA no protein,others
O=C(N/N=C/c1c[nH]c2ccccc12)c1cccc(O)c1,n,n,2.1,n,n,n,n,n,FGF22 TSA=n
COc1ccc(S(=O)(=O)N(C)C[C@H]2Oc3c(NC(=O)c4cc(C)nn4C)cccc3C(=O)N([C@@H](C)CO)C[C@@H]2C)cc1,x,x,n,x,x,x,x,x,
COc1cc(NS(=O)(=O)c2ccc(NS(=O)(=O)c3ccc(C)cc3)cc2)nc(OC)n1,n,n,3.1,n,n,n,n,n,
Cc1noc(C)c1NC(=O)N[C@@H]1C=C[C@H](CC(=O)Nc2ccc(-c3ccccc3)cc2)O[C@@H]1CO,x,x,1.9,x,x,x,n,n,
COc1ccc(C(=O)N/N=C/c2c[nH]c3ccccc23)cc1,n,n,n,n,n,n,x,x,
C[C@H]1CN([C@@H](C)CO)S(=O)(=O)c2ccc(C3=CCCCC3)cc2O[C@@H]1CN(C)C(=O)CN(C)C,x,x,n,x,x,x,x,x,
C[C@@H]1CN([C@@H](C)CO)C(=O)c2cc(NC(=O)Cc3cn(C)c4ccccc34)ccc2O[C@H]1CN(C)S(C)(=O)=O,x,x,2.6,x,x,x,n,n,
O=C(Nc1nccs1)C1CC(=O)N(c2ccc(F)cc2)C1 (stereo not given),n,n,1.4,n,n,n,n,n,FGF22 TSA=n
CCOC(=O)N1CCN(C(=O)CCCCCn2c(=S)[nH]c3ccsc3c2=O)CC1,n,n,1.4,n,n,n,n,n,
CCOc1ccccc1NC(=O)Cn1c(=O)oc2ccccc21,n,n,n,n,n,n,x,x,
C[C@@H]1CN([C@@H](C)CO)C(=O)c2cccc(NC(=O)Nc3ccc4c(c3)OCO4)c2O[C@@H]1CN(C)S(=O)(=O)c1ccc(Cl)cc1,x,x,n,x,x,x,x,x,
O=[N+]([O-])c1ccc2nc(NS(=O)(=O)c3ccccc3[N+](=O)[O-])sc2c1,n,n,2.4,n,n,n,n,n,
COc1ccc(NC(=O)N(C)C[C@@H]2Oc3ccc(NC(=O)CCCCCC(=O)Nc4ccccc4N)cc3CC(=O)N([C@H](C)CO)C[C@@H]2C)cc1,x,x,n,x,x,x,x,x,
O=C(N[C@H]1C=C[C@H](CC(=O)N2CCCCC2)O[C@H]1CO)c1ccc2c(c1)OCO2,x,x,n,x,x,x,x,x,
C[C@H](CO)N1C[C@H](C)[C@H](CN(C)C(=O)c2ccccc2)OCCCC[C@H](C)Oc2ccc(NC(=O)Nc3ccc(F)cc3)cc2C1=O,x,x,n,x,x,x,x,x,
CC(C)(C)NC(=O)CN(C(=O)CNS(=O)(=O)c1ccccc1)c1ccc2c(c1)OCCO2,n,n,x,n,n,n,x,x,
S=C(NCCN1CCOCC1)Nc1ccc(-c2nc3ccccc3[nH]2)cc1,n,n,2.2,n,n,n,n,n,
C[C@@H]1CN([C@@H](C)CO)C(=O)c2cccc(NC(=O)Nc3ccc4c(c3)OCO4)c2O[C@H]1CN(C)Cc1ccc(Oc2ccccc2)cc1,x,x,n,x,x,x,x,x,
CCN1C(=O)C(CC(=O)Nc2ccc(F)cc2)N(Cc2ccc3c(c2)OCO3)C1=S (stereo not given),n,n,2.9,n,n,n,n,n,FGF22 TSA=n
